The source of these data is ChEMBL document CHEMBL1152640, “Synthesis and antiproliferative evaluation of 6-arylindeno[1,2-c]quinoline derivatives” (Bioorg Med Chem, 2009).

SMILES strings stand for the structures. The source made the active and inactive calls. The calls are words filed in the database; no cut-off is given here.

Data set [1] has as its system A549. The data set is described as follows: Induction of apoptosis in human A549 cells assessed as apoptotic bodies after 24 hrs by fluorescence microscopy. The class given is functional, cell-based. An outline of the steps:
(§1)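 A549 cells on cover glasses were treated for 24 h, then fixed in 4% paraformaldehyde for 1 h. Glycine-PBS wash, then permeabilization with 2% FBS and 0.4% Triton X-100 for 15 min. Cells were stained with anti-β-tubulin monoclonal (1:1000, 4 °C overnight), then FITC anti-mouse IgG (1:200, 1 h, room temperature). DAPI was added for nuclei, and imaging was by confocal laser scanning microscopy.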

In data set [2] the test system is A549. The data set is described as follows: Cell cycle arrest in human A549 cells assessed as accumulation at G1 phase at 1.0 uM after 24 hrs by flow cytometry. Format: functional. In a few lines:
(§2)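 A549 cells were exposed to DMSO or compound at 0.1, 1.0, 5.0 or 10.0 µM for 24 h. Cells were harvested, rinsed in PBS, fixed in 70% ethanol and stored at −20 °C. Staining used propidium iodide solution with 0.2 mg/mL RNase and 0.1% Triton X-100, at least 30 min at room temperature in the dark. Cell-cycle phases were read by flow cytometry.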
In general terms: Flow cytometry measures light scatter and fluorescence of single cells or particles in a stream.

The nature of data set [3]: Antiproliferative activity against human Hep3B cells after 72 hrs by XTT assay. Format: functional, Hep 3B2. An outline of the steps:
(§3)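 Cells were grown as monolayers in DMEM with 10% FBS, penicillin, streptomycin and amphotericin at 37 °C and 5% CO2. Plating was 5×10³ cells/well, with treatment for 72 h in 10% FBS medium, a medium change, then another day. XTT (1 mg/mL) plus PMS in serum-free medium was added for 4 h at 37 °C and read at 492 nm. Growth was taken as % of control (mean of n = 3). GI50 was taken from the linear portion of the curve as the 50% absorbance reduction.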
(In general: Tetrazolium dyes change colour on reduction, which living cells bring about.)

For data set [4], the system named is A549. The data set is described as follows: Cell cycle arrest in human A549 cells assessed as accumulation at S phase at 5.0 uM after 24 hrs by flow cytometry. Format: functional. An outline of the steps:
as §2

Data set [5] concerns A549. The data set is described as follows: Induction of apoptosis in human A549 cells assessed as microtubule network damage at 10.0 uM after 24 hrs by immunofluorescence. The class given is functional, cell-based. An outline of the steps: as §1
Data set [6] concerns A549. The experiment in a line: Cell cycle arrest in human A549 cells assessed as accumulation at G1 phase at 5.0 uM after 24 hrs by flow cytometry. Format: functional. In a few lines: as §2
The subject of data set [7] is A549. The data set is described as follows: Induction of apoptosis in human A549 cells assessed as shrinkage in microtubule network at 1.0 uM after 24 hrs by immunofluorescence. The class given is functional, cell-based. In a few lines: as §1
The subject of data set [8] is A549. The experiment in a line: Cell cycle arrest in human A549 cells assessed as accumulation at G2/M phase at 5.0 uM after 24 hrs by flow cytometry. The class given is functional. In a few lines: as §2
The test system of data set [9] is A549. The data set is described as follows: Cell cycle arrest in human A549 cells assessed as accumulation at subG1 phase at 0.1 uM after 24 hrs by flow cytometry. The class given is functional. In a few lines:
as §2

The nature of data set [10]: Antiproliferative activity against human H1299 cells after 72 hrs by XTT assay. The class given is functional. To be noted: NCI-H1299, 72 h. In a few lines: as §3
Data set [11] can be described thus: Cytotoxicity against human MRC5 cells after 72 hrs by XTT assay. Format: cell-based. An outline of the steps:
as §3

The test system of data set [12] is A549. The experiment in a line: Cell cycle arrest in human A549 cells assessed as accumulation at G2/M phase at 1.0 uM after 24 hrs by flow cytometry. The class given is functional. An outline of the steps:
as §2

Data set [13] concerns HepG2. The data set is described as follows: Antiproliferative activity against human HepG2 cells after 72 hrs by XTT assay. The class given is functional. To be noted: HepG2, 72 h. In a few lines: as §3
The subject of data set [14] is A549. The data set is described as follows: Cell cycle arrest in human A549 cells assessed as accumulation at S phase at 0.1 uM after 24 hrs by flow cytometry. The class given is functional. An outline of the steps:
as §2

Data set [15] deals with A549. The data set is described as follows: Induction of apoptosis in human A549 cells assessed as morphological changes after 24 hrs by fluorescence microscopy. The class given is functional, cell-based. An outline of the steps: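 A549 cells were treated with DMSO or compound at 1, 5 or 10 µM for 24 h at 37 °C, then photographed under a microscope.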
Data set [16] concerns A549. The data set is described as follows: Cell cycle arrest in human A549 cells assessed as accumulation at subG1 phase at 1.0 uM after 24 hrs by flow cytometry. Format: functional. An outline of the steps:
as §2

Data set [17] in a line: Antiproliferative activity against human HepG2(2.2.1) cells after 72 hrs by XTT assay. To be noted: HepG2, 72 h. The class given is functional. In a few lines:
as §3

The subject of data set [18] is A549. The experiment in a line: Induction of apoptosis in human A549 cells assessed as DNA fragmentation after 24 hrs by agarose gel electrophoresis. Format: functional, cell-based. An outline of the steps:
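A549 cells were treated at 1.0, 5.0 or 10.0 µM for 24 h and washed in PBS. Total genomic DNA was isolated with a kit and run on a 2.0% agarose gel in 1× TAE at 100 V.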

Data set [19] relates to A549. The data set is described as follows: Cell cycle arrest in human A549 cells assessed as accumulation at subG1 phase at 5.0 uM after 24 hrs by flow cytometry. Format: functional. In a few lines: as §2
In data set [20] the test system is A549. The experiment in a line: Antiproliferative activity against human A549 cells after 72 hrs by XTT assay. The class given is functional. To be noted: A549, 72 h. An outline of the steps:
as §3

The test system of data set [21] is A549. The data set is described as follows: Cell cycle arrest in human A549 cells assessed as accumulation at G2/M phase at 0.1 uM after 24 hrs by flow cytometry. The class given is functional. In a few lines: as §2
Data set [22] relates to A549. The experiment in a line: Cell cycle arrest in human A549 cells assessed as accumulation at G1 phase at 0.1 uM after 24 hrs by flow cytometry. The class given is functional. An outline of the steps: as §2
The subject of data set [23] is A549. The experiment in a line: Induction of apoptosis in human A549 cells assessed as PARP cleavage after 24 hrs by Western blot. The class given is functional, cell-based. In a few lines:
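Exponentially growing A549 cells were treated for 24 h, then lysed on ice for 30 min in Tris pH 7.5/NP-40 buffer with protease and phosphatase inhibitors. Protein was measured by Bradford, and 20 µg was resolved on 10% SDS–PAGE and transferred to PVDF. Blots were blocked in 5% milk, probed with anti-PARP (1:1000, 2 h) then HRP anti-rabbit (1:5000, 30 min), and reprobed for β-actin as a loading check.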
In general terms: A western blot detects proteins with antibodies after separation by electrophoresis.

Data set [24] has as its system A549. The data set is described as follows: Cell cycle arrest in human A549 cells assessed as accumulation at S phase at 1.0 uM after 24 hrs by flow cytometry. The class given is functional. In a few lines:
as §2

For `CN(C)CCCOc1ccc(-c2nc3ccc(OCCCN(C)C)cc3c3c2-c2ccc(OCCCN(C)C)cc2C3=O)cc1`, the result in data set [1], in data set [5], in data set [7], in data set [15] and in data set [18] was Active. In addition, the Activity in data set [2] is given as 75%; in data set [4], 12.3%; in [6] it was 71.9%; in [8], 15.8%; in data set [9], 1.5%; in data set [12], 11%. Besides, the Activity in data set [14] is 16.3%; in data set [16], 2%; in [19] it was 17.1%; in [21], 9.8%; in [22], 73.9%; in data set [23], “Dose-dependent effect”. Besides, the Activity in data set [24] is 13.6%. The GI50 (as a rule, the concentration that inhibits growth by half) was 4.44 µM in data set [3]; 5.18 µM in [10]; 0.6 µM in data set [13]; 4.25 µM in [17]; 0.68 µM in data set [20]. The molecule further displayed a GI50 at 72 h in [11] of 6.2 µM.
